Active and inactive are the calls of the source. The rule behind the calls is not given here.
Assays:
[1] = species: Cavia porcellus; assay: Percent inhibition of the leukotriene E4 (LTE4)-induced contraction of guinea pig tracheal spirals at 3.3 uM concentration; settings: Trachea
[2] = species: Cavia porcellus; assay: Percent inhibition of the leukotriene E4 (LTE4)-induced contraction of guinea pig tracheal spirals at 1 uM concentration; NS means data was not statistically significant; settings: Trachea
[3] = species: Cavia porcellus; assay: Percent inhibition of the leukotriene E4 -induced contraction of guinea pig tracheal spirals at 1 uM concentration; assay type: functional; settings: Trachea
Outline: (§1)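 Guinea pig tracheal spirals were split into paired sections in 10 mL baths of modified Krebs at 37 °C, gassed with 95% O₂/5% CO₂, under 2 g resting tension. After 60 min equilibration (washes every 15 min), reproducible contractions to 8 nM LTD₄ or 8 nM LTE₄ were obtained. Compound was added for 10 min, then agonist challenge repeated; percent inhibition is relative to the vehicle-treated paired section.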

[4] = species: Cavia porcellus; assay: Percent inhibition of the leukotriene E4 -induced contraction of guinea pig tracheal spirals at 10 uM concentration; assay type: functional; settings: Trachea
Outline: as §1

[5] = species: Cavia porcellus; assay: Percent inhibition of the leukotriene D4 (LTD4)-induced contraction of guinea pig tracheal spirals at 1 uM concentration; assay type: functional; settings: Trachea
Outline: as §1

[6] = test system: Cavia porcellus; assay: Compound (50 mg/kg, intraperitoneally) was tested in spontaneously breathing, conscious guinea pigs challenged with aerosolized LTD4 (60-min pretreatment); assay type: functional
[7] = molecular target: T1, Cysteinyl leukotriene receptor 1 (Cavia porcellus) (UniProt Q2NNR5); assay: Dissociation constant (KB) […] was evaluated in vitro in isolated guinea pig tracheal strips
T1 sequence (whole entry): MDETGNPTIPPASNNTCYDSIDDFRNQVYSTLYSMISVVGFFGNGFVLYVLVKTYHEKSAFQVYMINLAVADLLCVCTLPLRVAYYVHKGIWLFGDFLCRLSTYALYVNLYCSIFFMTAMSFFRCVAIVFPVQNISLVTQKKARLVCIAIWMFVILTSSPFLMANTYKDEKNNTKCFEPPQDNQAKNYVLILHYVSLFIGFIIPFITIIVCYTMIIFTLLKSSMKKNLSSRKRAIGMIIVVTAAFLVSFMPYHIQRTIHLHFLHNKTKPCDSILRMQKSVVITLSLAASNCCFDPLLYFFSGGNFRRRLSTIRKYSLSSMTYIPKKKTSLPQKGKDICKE

[8] = species: Cavia porcellus; assay: Percent inhibition of the leukotriene D4 (LTD4)-induced contraction of guinea pig tracheal spirals at 10 uM concentration; NS meana data was not statistically significant; assay type: functional; settings: Trachea
Outline: as §1

[9] = species: Cavia porcellus; assay: Percent inhibition of the leukotriene E4 (LTE4)-induced contraction of guinea pig tracheal spirals at 1 uM concentration; settings: Trachea
[10] = species: Cavia porcellus; assay: Percent inhibition of the leukotriene E4 (LTE4)-induced contraction of guinea pig tracheal spirals at 0.33 uM concentration; settings: Trachea
[11] = species: Cavia porcellus; assay: Percent inhibition of the leukotriene D4 (LTD4)-induced contraction of guinea pig tracheal spirals at 10 uM concentration; assay type: functional; settings: Trachea
Outline: as §1

[12] = species: Cavia porcellus; assay: Percent inhibition of the leukotriene E4 (LTE4)-induced contraction of guinea pig tracheal spirals at 50 uM concentration; NS means data was not statistically significant; assay type: functional; settings: Trachea
Outline: as §1

[13] = species: Cavia porcellus; assay: Percent inhibition of the leukotriene D4 (LTD4)-induced contraction of guinea pig tracheal spirals at 50 uM concentration; NS means data was not statistically significant.; assay type: functional; settings: Trachea
Outline: as §1

[14] = test system: Cavia porcellus; assay: Compound (50 mg/kg, intraperitoneally) was tested in spontaneously breathing, conscious guinea pigs challenged with aerosolized LTD4 (60-min pretreatment); NS means data were not statistically significant.; assay type: functional, organism-based
[15] = test system: Cavia porcellus; assay: Compound (50 mg/kg, intraperitoneally) was tested in spontaneously breathing, conscious guinea pigs challenged with aerosolized LTD4 (30-min pretreatment); assay type: functional
[16] = species: Cavia porcellus; assay: Percent inhibition of the leukotriene D4-induced contraction of guinea pig tracheal spirals at 4 uM concentration; assay type: functional; settings: Trachea
Outline: as §1

CCCc1c(OCc2ccc(-c3nn[nH]n3)cc2OC)ccc(C(C)=O)c1O
inhibition at 3.3 µM [1]: 45%
inhibition [2]: Not statistically significant

COc1cc(C(=O)O)ccc1COc1ccc(C(C)=O)c(O)c1Cc1ccccc1
inhibition at 1 µM [3]: 39%
inhibition at 10 µM [4]: 100%

CCCc1c(OCc2ccc(C(=O)O)c(Br)c2)ccc(C(C)=O)c1O
inhibition at 1 µM [5]: 30%
Protection [6]: 69%
Kb [7]: 170 nM

COc1cc(C(=O)O)ccc1COc1ccc(C(C)=O)c(O)c1
inhibition [8]: Not statistically significant

CCCc1c(OCc2cccc(NC(=O)c3ccccc3C(=O)O)c2)ccc(C(C)=O)c1O
inhibition at 1 µM [9]: 94%
inhibition at 0.33 µM [10]: 45%
Protection [6]: 9%
Kb [7]: 160 nM

CCCc1c(OCc2ccc(C(=O)O)cc2OC)ccc(C=O)c1O
inhibition at 10 µM [11]: 54%

CCCc1c(OCc2ccc(C(=O)O)cc2OC)ccc(CCC(=O)O)c1O
inhibition [12]: Not statistically significant

CCCCCCc1c(OCc2ccc(C(=O)O)cc2OC)ccc(C(C)=O)c1O
inhibition [13]: Not statistically significant

CCCc1c(OCC(O)COc2ccc3c(=O)cc(C(=O)O)oc3c2CCC)ccc(C(C)=O)c1O (stereo not drawn) [FPL-55712]
Protection [14]: inactive
Protection [15]: 32%
inhibition at 4 µM [16]: 62%

From ChEMBL document CHEMBL1124444, “Hydroxyacetophenone-derived antagonists of the peptidoleukotrienes” (1989)
